Source: ChEMBL document CHEMBL5303300, “EUbOPEN Chemogenomics Library - Multiplex” (2023)
Where “and” joins values, the source holds several entries; their conditions need not be identical. Identical values can stand only once.

Test system: Fibroblast
Assay: Multiplex assay against human fibroblast
Assay type: toxicity, cell-based
Conditions: number of replicates 2
Summary of the method: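 On a CQ1 microscope at 37°C and 5% CO2, live cells were imaged after compound addition. They had been stained at seeding with Hoechst33342, BioTracker Green Microtubule Cytoskeleton Dye, MitoTracker Red and Annexin V Alexa Fluor 680. CellPathfinder machine-learning gating assigned cells to Hoechst high-intensity objects or normal cells, normal cells to healthy, pyknosed or fragmented nuclei, and pyknosed cells to mitotic or apoptotic. Tubulin, mitochondrial-mass and membrane-permeability phenotypes are per cents of healthy-nucleus cells.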

[1] = 12 h, 1 µM, compound concentration 1 uM
[2] = 12 h, 10 µM, compound concentration 10 uM
[3] = 24 h, 1 µM, compound concentration 1 uM
[4] = 24 h, 10 µM, compound concentration 10 uM
[5] = 48 h, 1 µM, compound concentration 1 uM
[6] = 48 h, 10 µM, compound concentration 10 uM

CCc1cnn2c(NCc3ccc[n+]([O-])c3)cc(N3CCCCC3CCO)nc12 (configuration not stated)
Population Apoptotic (%) [1]: 35% and 55%
Population Fragmented Nuclei (%) [1]: 7% and 13%
Population Healthy Nuclei (%) [1]: 73% and 62%
Population Hoechst High Intensity Objects (%) [1]: 0%
Population Membrane Permeable-Phenotype (%) [1]: 3% and 4%
Population Mitochondria Different-Phenotype (%) [1]: 1% and 0%
Population Mitotic Cells (%) [1]: 65% and 44%
Population Normal (%) [1]: 100%
Population Pyknosed Nuclei (%) [1]: 19% and 23%
Population Tubulin-Different-Phenotype (%) [1]: 13% and 9%
Total Cell Count [1]: 209 and 219
Population Apoptotic (%) [2]: 42% and 55%
Population Fragmented Nuclei (%) [2]: 6% and 7%
Population Healthy Nuclei (%) [2]: 75%
Population Hoechst High Intensity Objects (%) [2]: 0%
Population Membrane Permeable-Phenotype (%) [2]: 5% and 7%
Population Mitochondria Different-Phenotype (%) [2]: 2% and 3%
Population Mitotic Cells (%) [2]: 57% and 44%
Population Normal (%) [2]: 99% and 100%
Population Pyknosed Nuclei (%) [2]: 17% and 16%
Population Tubulin-Different-Phenotype (%) [2]: 31% and 26%
Total Cell Count [2]: 191 and 174
Population Apoptotic (%) [3]: 59% and 63%
Population Fragmented Nuclei (%) [3]: 9% and 13%
Population Healthy Nuclei (%) [3]: 68% and 67%
Population Hoechst High Intensity Objects (%) [3]: 0%
Population Membrane Permeable-Phenotype (%) [3]: 7% and 3%
Population Mitochondria Different-Phenotype (%) [3]: 2% and 0%
Population Mitotic Cells (%) [3]: 40% and 36%
Population Normal (%) [3]: 100%
Population Pyknosed Nuclei (%) [3]: 22% and 19%
Population Tubulin-Different-Phenotype (%) [3]: 18% and 10%
Total Cell Count [3]: 188 and 213
Population Apoptotic (%) [4]: 68% and 52%
Population Fragmented Nuclei (%) [4]: 8% and 9%
Population Healthy Nuclei (%) [4]: 77% and 75%
Population Hoechst High Intensity Objects (%) [4]: 0%
Population Membrane Permeable-Phenotype (%) [4]: 10% and 4%
Population Mitochondria Different-Phenotype (%) [4]: 2% and 6%
Population Mitotic Cells (%) [4]: 32% and 48%
Population Normal (%) [4]: 100%
Population Pyknosed Nuclei (%) [4]: 13% and 15%
Population Tubulin-Different-Phenotype (%) [4]: 43% and 38%
Total Cell Count [4]: 181 and 162
Population Apoptotic (%) [5]: 65% and 64%
Population Fragmented Nuclei (%) [5]: 9% and 12%
Population Healthy Nuclei (%) [5]: 55% and 61%
Population Hoechst High Intensity Objects (%) [5]: 0%
Population Membrane Permeable-Phenotype (%) [5]: 8% and 9%
Population Mitochondria Different-Phenotype (%) [5]: 0% and 3%
Population Mitotic Cells (%) [5]: 34% and 35%
Population Normal (%) [5]: 100% and 99%
Population Pyknosed Nuclei (%) [5]: 35% and 26%
Population Tubulin-Different-Phenotype (%) [5]: 15% and 17%
Total Cell Count [5]: 188 and 216
Population Apoptotic (%) [6]: 73% and 63%
Population Fragmented Nuclei (%) [6]: 11% and 6%
Population Healthy Nuclei (%) [6]: 63%
Population Hoechst High Intensity Objects (%) [6]: 0%
Population Membrane Permeable-Phenotype (%) [6]: 14% and 20%
Population Mitochondria Different-Phenotype (%) [6]: 1% and 4%
Population Mitotic Cells (%) [6]: 26% and 36%
Population Normal (%) [6]: 100% and 99%
Population Pyknosed Nuclei (%) [6]: 25% and 29%
Population Tubulin-Different-Phenotype (%) [6]: 43% and 41%
Total Cell Count [6]: 179 and 149

COc1cc(Nc2cnc(C#N)c(O[C@H](C)CN(C)C)n2)ncc1-c1cnn(C)c1
Population Apoptotic (%) [1]: 37% and 47%
Population Fragmented Nuclei (%) [1]: 12% and 13%
Population Healthy Nuclei (%) [1]: 67% and 77%
Population Hoechst High Intensity Objects (%) [1]: 0%
Population Membrane Permeable-Phenotype (%) [1]: 3% and 2%
Population Mitochondria Different-Phenotype (%) [1]: 1%
Population Mitotic Cells (%) [1]: 62% and 52%
Population Normal (%) [1]: 100%
Population Pyknosed Nuclei (%) [1]: 20% and 9%
Population Tubulin-Different-Phenotype (%) [1]: 11% and 3%
Total Cell Count [1]: 185 and 222
Population Apoptotic (%) [2]: 37% and 41%
Population Fragmented Nuclei (%) [2]: 24% and 26%
Population Healthy Nuclei (%) [2]: 69% and 64%
Population Hoechst High Intensity Objects (%) [2]: 0%
Population Membrane Permeable-Phenotype (%) [2]: 2% and 4%
Population Mitochondria Different-Phenotype (%) [2]: 0%
Population Mitotic Cells (%) [2]: 62% and 58%
Population Normal (%) [2]: 99% and 100%
Population Pyknosed Nuclei (%) [2]: 5% and 8%
Population Tubulin-Different-Phenotype (%) [2]: 26% and 17%
Total Cell Count [2]: 300 and 346
Population Apoptotic (%) [3]: 50% and 40%
Population Fragmented Nuclei (%) [3]: 9% and 11%
Population Healthy Nuclei (%) [3]: 80% and 78%
Population Hoechst High Intensity Objects (%) [3]: 0%
Population Membrane Permeable-Phenotype (%) [3]: 2% and 3%
Population Mitochondria Different-Phenotype (%) [3]: 2% and 1%
Population Mitotic Cells (%) [3]: 50% and 60%
Population Normal (%) [3]: 100%
Population Pyknosed Nuclei (%) [3]: 9%
Population Tubulin-Different-Phenotype (%) [3]: 13% and 5%
Total Cell Count [3]: 168 and 206
Population Apoptotic (%) [4]: 61% and 70%
Population Fragmented Nuclei (%) [4]: 28% and 29%
Population Healthy Nuclei (%) [4]: 67% and 65%
Population Hoechst High Intensity Objects (%) [4]: 1% and 0%
Population Membrane Permeable-Phenotype (%) [4]: 3% and 0%
Population Mitochondria Different-Phenotype (%) [4]: 1% and 0%
Population Mitotic Cells (%) [4]: 38% and 30%
Population Normal (%) [4]: 98% and 100%
Population Pyknosed Nuclei (%) [4]: 4% and 5%
Population Tubulin-Different-Phenotype (%) [4]: 24% and 13%
Total Cell Count [4]: 292 and 355
Population Apoptotic (%) [5]: 43% and 64%
Population Fragmented Nuclei (%) [5]: 14% and 12%
Population Healthy Nuclei (%) [5]: 75% and 80%
Population Hoechst High Intensity Objects (%) [5]: 0%
Population Membrane Permeable-Phenotype (%) [5]: 0% and 1%
Population Mitochondria Different-Phenotype (%) [5]: 0%
Population Mitotic Cells (%) [5]: 56% and 35%
Population Normal (%) [5]: 100%
Population Pyknosed Nuclei (%) [5]: 9% and 6%
Population Tubulin-Different-Phenotype (%) [5]: 8% and 1%
Total Cell Count [5]: 170 and 205
Population Apoptotic (%) [6]: 43% and 75%
Population Fragmented Nuclei (%) [6]: 27% and 30%
Population Healthy Nuclei (%) [6]: 66%
Population Hoechst High Intensity Objects (%) [6]: 0%
Population Membrane Permeable-Phenotype (%) [6]: 1% and 2%
Population Mitochondria Different-Phenotype (%) [6]: 0%
Population Mitotic Cells (%) [6]: 56% and 25%
Population Normal (%) [6]: 100% and 99%
Population Pyknosed Nuclei (%) [6]: 5% and 3%
Population Tubulin-Different-Phenotype (%) [6]: 29% and 12%
Total Cell Count [6]: 312 and 369
